# Measurements: PubChem BioAssay AID588582 (Sanford-Burnham Center for Chemical Genomics, 2011)
# Calls of active or inactive are those of the source.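 Rule for the calls: active = mean EC50 at or below 20 µM; inactive = the rest.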
# Target: CHO-XBP1 luciferase reporter, IRE1-XBP1 arm activation
# Test: IRE1-XBP1 reporter activation in CHO-XBP1 cells, SAR follow-up, counter-screen for UPR apoptotic arm activator project, cell-based, luciferase luminescence, set 2 (AID 588582)
# Procedure, shortened: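 Test system: CHO-XBP1 luciferase reporter cells. Timing: cells plated 16–18 h before dosing, compound exposure 6 h at 37 °C. Signal: Steady-Glo luminescence. Doses: concentration series, DMSO ≤1% final.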
row,EC50,Compound
1,> 80 µM (inactive),O=C(Nc1nc2c(F)c(F)ccc2s1)c1ccccn1
2,> 80 µM (inactive),CC1(C)CCN(S(=O)(=O)c2ccc(NC(=O)c3cccc([N+](=O)[O-])c3)cc2)CC1
3,> 80 µM (inactive),Cn1c([N+](=O)[O-])cnc1C(=O)Nc1ccc(S(=O)(=O)N2CCC(C)(C)CC2)cc1
4,> 80 µM (inactive),O=C(Nc1nc2cc(F)c(F)cc2s1)c1ccccn1
5,> 80 µM (inactive),O=C(Nc1nc2ccc(Cl)cc2s1)c1ccccn1
6,> 80 µM (inactive),O=C(Nc1ccc(S(=O)(=O)N2CCC3(CCCCC3)CC2)cc1)c1ccc([N+](=O)[O-])o1
7,> 80 µM (inactive),O=C(Nc1nc2cc(F)cc(F)c2s1)c1ccccn1
8,> 80 µM (inactive),O=C(Nc1nc2ccc(F)c(F)c2s1)c1ccccn1
9,> 80 µM (inactive),O=C(Nc1ccc(S(=O)(=O)N2CCC(F)CC2)cc1)c1ccc([N+](=O)[O-])o1
10,> 80 µM (inactive),O=C(Nc1nc2ccc(C(F)(F)F)cc2s1)c1ccccn1
11,> 80 µM (inactive),O=C(Nc1nc2c(F)ccc(F)c2s1)c1ccccn1
12,> 80 µM (inactive),O=C(Nc1nc2cc(F)ccc2s1)c1ccccn1
13,> 80 µM (inactive),CC1(C)CCN(S(=O)(=O)c2ccc(NC(=O)c3ccc(C(F)(F)F)o3)cc2)CC1
14,> 80 µM (inactive),CC(C)(C)C1CCN(S(=O)(=O)c2ccc(NC(=O)c3ccc([N+](=O)[O-])o3)cc2)CC1
15,> 80 µM (inactive),O=C(Nc1ccc(S(=O)(=O)N2CCC(Cl)CC2)cc1)c1ccc([N+](=O)[O-])o1
16,> 80 µM (inactive),O=C(Nc1ccc(S(=O)(=O)C2CCOCC2)cc1)c1ccc([N+](=O)[O-])o1
17,> 80 µM (inactive),CC1CN(S(=O)(=O)c2ccc(NC(=O)c3ccc([N+](=O)[O-])o3)cc2)CC(C)O1 (stereo not drawn)
18,> 80 µM (inactive),O=C(Nc1nc2cccc(F)c2s1)c1ccccn1
